In ChEMBL document CHEMBL1134464, “Synthesis, antimalarial activity, biomimetic iron(II) chemistry, and in vivo metabolism of novel, potent C-10-phenoxy derivatives of dihydroartemisinin” (J Med Chem, 2001):
pIC50: −log10 of the molar value.

Key:
Plasmodium falciparum [1] = assay: In vitro antimalarial activity against chloroquine-resistant Plasmodium falciparum K1; format: functional, organism-based
In short: (§1)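 48-h [3H]hypoxanthine incorporation assay on P. falciparum cultured in human erythrocytes in RPMI 1640 with 25 mM HEPES, 32 mM NaHCO3 and 10% human serum, gassed 3% O2/4% CO2/93% N2. Assay at 2% parasitemia and 0.5% hematocrit, with DMSO stocks diluted in medium, run in triplicate. 0.5 μCi hypoxanthine added after 24 h at 37 °C, then 24 h more. IC50 interpolated from probit of log dose–response.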

Plasmodium falciparum [2] = assay: In vitro antimalarial activity against chloroquine-sensitive Plasmodium falciparum HB3; format: functional, organism-based; in short: as §1
Mus musculus [3] = assay: In vivo antimalarial activity against Plasmodium berghei; format: functional
Mus musculus [4] = assay: In vivo antimalarial activity against Plasmodium berghei when administered perorally; format: functional; conditions: po
Plasmodium yoelii = assay: In vivo antimalarial activity against Plasmodium yoelii when administered subcutaneously; conditions: Mus musculus, sc
Mus musculus [5] = assay: In vivo antimalarial activity against Plasmodium yoelii when administered subcutaneously; format: functional; conditions: sc
Plasmodium berghei = assay: In vivo antimalarial activity against Plasmodium berghei

SMILES	pIC50 (Plasmodium falciparum [1])	pIC50 (Plasmodium falciparum [2])	further results
C[C@H]1[C@H](Oc2ccccc2)O[C@@H]2OC3(C)CC[C@H]4[C@H](C)CC[C@@H]1[C@@]24OO3 (single isomer, unassigned)	8.53	8.58	
C[C@H]1[C@@H](Oc2ccccc2)O[C@@H]2OC3(C)CC[C@H]4[C@H](C)CC[C@@H]1[C@@]24OO3 (single isomer, unassigned)	8.44	8.49	ED50 (Mus musculus [3]): 3.09 mg/kg
Cc1ccc(O[C@H]2O[C@@H]3OC4(C)CC[C@H]5[C@H](C)CC[C@@H]([C@H]2C)[C@@]35OO4)cc1 (single isomer, unassigned)	8.41	8.49	
COc1ccc(O[C@@H]2O[C@@H]3OC4(C)CC[C@H]5[C@H](C)CC[C@@H]([C@H]2C)[C@@]35OO4)cc1 (single isomer, unassigned)	8.41	8.48	
Cc1ccc(O[C@@H]2O[C@@H]3OC4(C)CC[C@H]5[C@H](C)CC[C@@H]([C@H]2C)[C@@]35OO4)cc1 (single isomer, unassigned)	8.50	8.54	
C[C@H]1[C@@H](Oc2ccc(C(F)(F)F)cc2)O[C@@H]2OC3(C)CC[C@H]4[C@H](C)CC[C@@H]1[C@@]24OO3 (single isomer, unassigned)	8.28	8.41	ED50 (Mus musculus [3]): 2.12 mg/kg; ED50 (Mus musculus [4]): 2.7 mg/kg; ED90 (Mus musculus [4]): 5.4 mg/kg; ED50 (Plasmodium yoelii): 2.2 mg/kg; ED90 (Mus musculus [5]): 3.1 mg/kg
C[C@H]1[C@H](Oc2ccc(C(F)(F)F)cc2)O[C@@H]2OC3(C)CC[C@H]4[C@H](C)CC[C@@H]1[C@@]24OO3 (single isomer, unassigned)	8.34	8.47	
C[C@H]1[C@H](Oc2ccc(F)cc2)O[C@@H]2OC3(C)CC[C@H]4[C@H](C)CC[C@@H]1[C@@]24OO3 (single isomer, unassigned)	8.24	8.39	
COc1ccc(O[C@H]2O[C@@H]3OC4(C)CC[C@H]5[C@H](C)CC[C@@H]([C@H]2C)[C@@]35OO4)cc1 (single isomer, unassigned)	8.34		
C[C@H]1[C@@H](Oc2ccc(F)cc2)O[C@@H]2OC3(C)CC[C@H]4[C@H](C)CC[C@@H]1[C@@]24OO3 (single isomer, unassigned)	8.34	8.54	
CO[C@H]1O[C@@H]2O[C@@]3(C)CC[C@H]4[C@H](C)CC[C@@H]([C@H]1C)[C@@]24OO3 [ARTEMETHER]	8.34	8.47	ED50 (Mus musculus [3]): 6.02 mg/kg
C[C@@H]1CC[C@H]2[C@@H](C)C(=O)O[C@@H]3O[C@@]4(C)CC[C@@H]1[C@]32OO4 [ARTEMISININ]	7.95	8.01	
C[C@H]1[C@@H](O)O[C@@H]2O[C@@]3(C)CC[C@H]4[C@H](C)CC[C@@H]1[C@@]24OO3 [ARTENIMOL]			ED50 (Plasmodium berghei): 1.95 mg/kg
C[C@H]1[C@H](OC(=O)CCC(=O)[O-])O[C@@H]2O[C@@]3(C)CC[C@H]4[C@H](C)CC[C@@H]1[C@@]24OO3.[Na+] [SODIUM ARESUNATE]			ED50 (Mus musculus [4]): 4 mg/kg; ED90 (Mus musculus [4]): 13 mg/kg; ED50 (Plasmodium yoelii): 3.6 mg/kg; ED90 (Mus musculus [5]): 13.5 mg/kg
